“And” between values parts separate entries of the source, which are not always exact repeats. Equal entries are not always repeated.
Assays:
[1] = system: Wistar rats; test: 90‐day oral gavage study; type: in vivo
[2] = system: Wistar rats; test: Two‐generation reproduction toxicity study; conditions: rat, in vivo
[3] = system: Salmonella Typhimurium (TA98, TA100, TA1535 and TA1537) and Escherichia coli WP2uvrA; test: Bacterial reverse mutation assays; type: cell-based; conditions: up to 5,000 μg/plate, with or without S9‐mix
[4] = ADME in a lactating goat; type: in vivo
[5] = Third in vitro rumen fluid trial; conditions: 39°C
[6] = system: Wistar rats; test: Prenatal developmental toxicity study; conditions: rat, in vivo
[7] = system: bone marrow cells of NMRI BR mice; test: In vivo micronucleus test, intraperitoneal
Method in brief: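 A preliminary intraperitoneal toxicity study in NMRI BR mice set the top dose for the OECD TG 474 bone marrow micronucleus test. In the main test, mice were dosed ip at 250, 500 and 1,000 mg/kg bw and sampled at 24 h; top-dose and control groups were also sampled at 48 h. 2,000 PCEs were scored per animal.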

[8] = Incubation of; conditions: for 3‐NOP concentration remaining at t = 24 h: 38°C
[9] = system: human peripheral blood lymphocytes; test: In vitro micronucleus assay; type: cell-based
[10] = system: Holstein Friesian dairy cows; test: Dose‐range finding study in dairy cows; type: in vivo; conditions: group 10× (16 g 3‐NOP/day, 800 mg/kg complete feed) compared to the control
[11] = system: Wistar Han rats; type: in vivo; conditions: males and females; effects on spermatogenesis and corpora lutea
[12] = system: Salmonella Typhimurium strains TA98, TA100, TA102, TA1535 and TA1537; test: Ames microsuspension test; type: cell-based; conditions: 1.6 to 500 μg/plate, with and without metabolic activation
[13] = system: Beagle dogs; test: 90‐day oral gavage study; type: in vivo
[14] = system: Chinese hamster V79 cells; test: In vitro micronucleus assay with CREST staining; type: cell-based
[15] = system: Syrian hamster embryo cells; test: Cell transformation assay; type: cell-based; conditions: 500 to 2,500 μg/mL, 7 days
Method in brief: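 GLP in vitro transformation assay in Syrian hamster embryo cells, following the OECD draft proposal (2012). The test compound was given as a continuous 7-day treatment at six concentrations from 500 to 2,500 μg/mL, chosen from a dose-range finding test. The frequency of morphologically transformed colonies was scored against positive and vehicle controls.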

[16] = ADME of 14C‐3‐NOP following single or multiple oral administration; type: in vivo, rat; conditions: for Radioactivity in plasma 48 h after the last dose: 50 mg/kg bw for five days
[17] = system: Wistar rats; test: 52‐week oral gavage study; type: in vivo
[18] = Octanol–water partition coefficient; type: physicochemical
[19] = Skin irritation study
[20] = single 50 mg/kg bw, males, 48 h
[21] = trial iii, 500 mg/kg bw, 1 h, females
[22] = trial iii, 500 mg/kg bw, 1 h, males
[23] = trial iv, 5 x 50 mg/kg bw, 48 h after last administration, females
[24] = trial iv, 5 x 50 mg/kg bw, 48 h after last dose, males

## O=[N+]([O-])OCCCO [3‐NOP, propan‐1,3‐diol‐mononitrate]
[1]; females
  NOAEL: 300 mg/kg bw per day
[1]; males, effects on spermatogenesis
  NOAEL: 100 mg 3‐NOP/kg bw per day
[2]
  NOAEL for parental toxicity: 100 mg/kg bw per day
  NOAEL for reproduction and developmental toxicity: at least 100 mg/kg bw per day
[3]
  Revertant colonies: No increase in the mean number of revertant colonies
[4]; 0–8 h after the sixth day of administration
  Milk radioactivity in the aqueous phase of milk: 75.2%
[4]; 4.34 mg/kg bw per day, 7 days
  Radioactivity excreted via faeces: 1.9 % of total radioactivity appli
  Radioactivity excreted via milk: 6.42 % of total radioactivity appli
  Radioactivity excreted via urine: 3.5 % of total radioactivity appli
  Radioactivity in the intestinal tract content: 1.14 % of total radioactivity appli
  Radioactivity remaining in the total edible tissues: 4.98 % of total radioactivity appli
  Total radioactivity excreted: 11.85%
  Total recovery at sacrifice: 17.97%
[4]; 8–24 h after the sixth day of administration
  Milk radioactivity in the aqueous phase of milk: 59.0%
[4]; 24 h after the first administration
  Radioactive residues in plasma: 0.61 mg 3‐NOP‐eq/kg
[4]; at sacrifice
  Radioactive residues in plasma: 3.72 mg 3‐NOP‐equivalents/kg
[4]; milk collected 0–8 h post‐dose
  Nitrate esters in milk, not detectable (LOD): < 0.82 mg 3‐NOP‐equivalent/kg
[4]; milk collected 8–24 h post‐dose
  Nitrate esters in milk, not detectable (LOD): < 0.43 mg 3‐NOP‐equivalent/kg
[4]; plasma collected at sacrifice
  Plasma radioactivity non‐extractable in the protein precipitate: Eighty‐five
[5]; 1 mg/L, anaerobic, n = 6
  3‐NOP concentration remaining after 16 h: 1.0%
[5]; aerobic control, n = 2
  3‐NOP concentration remaining after 16 h: 31.9%
[6]
  Maternal NOAEL: 300 mg/kg bw per day
[7]; 250, 500 and 1,000 mg/kg bw intraperitoneally
  Frequency of micronuclei: comparable between treated and negative control groups
[7]; preliminary toxicity study, intraperitoneal
  Dose showing mortality: 2,000 mg/kg bw
[8]; 2.2 mg/L
  Radioactivity in the non‐dissolved fractions: ≤ 5.5%
[8]; 2.2 mg/L, anaerobic
  3‐NOP concentration remaining at t = 24 h: 0%
[8]; 23 mg/L
  Radioactivity in the non‐dissolved fractions: 7%
[8]; 23 mg/L, anaerobic
  3‐NOP concentration remaining at t = 24 h: < 0.1%
[8]; 23 or 2.2 mg/L, up to 24 h at 38°C, anaerobic, pH about 6.2
  Radioactivity in the trapped gas phases: ≤ 0.1 % of the total radioactivity
[8]; after 6 h
  3‐NOP concentration remaining: 54%
[8]; after 12 h
  3‐NOP concentration remaining: 6%
[8]; control samples (no or only minor)
  Abiotic degradation of 3‐NOP to propane‐1,3‐diol: 9.8%
[9]; 164, 512 and 1,211 μg/mL, with and without S9‐mix
  Frequency of micronuclei: no increase in the frequency of micronuclei
[9]; up to 1,211 μg/mL
  Cytotoxicity: No cytotoxicity
[10]
  Feed intake: significantly (p < 0.05) reduced
[11]
  NOAEL: 100 mg 3‐NOP/kg bw per day
[12]
  Revertant colonies: No significant increase in the mean number of revertant colonies
[13]; females, severe clinical signs in one female
  NOAEL: 100 mg 3‐NOP/kg bw per day
[13]; males
  NOAEL: 300 mg 3‐NOP/kg bw per day
[14]; 540 μg/mL
  Micronuclei containing chromosome fragments (CREST staining): 79%
[14]; with metabolic activation, 3 + 21 h, at 540, 570 and 600 μg/mL
  Micronucleus frequency: statistically significant increase in micronuclei
[15]
  Morphologically transformed colonies: No significant increase in the frequency of morphologically transformed colonies
[16]; 500 mg/kg, 1 h, females
  Parent compound in the stomach and caecum: 70 % of administered dose
[16]; 500 mg/kg, 1 h, males
  Parent compound in the stomach and caecum: 83 % of administered dose
[16]; 500 mg/kg, 1 h, two values given, sexes not named
  Parent compound in the liver: 3.5 % of TRR
[16]; single 50 mg/kg bw, females
  Total mean recovery of administered radioactivity: 91.1%
  Urinary excretion, mean: 4.8%
[16]; single 50 mg/kg bw, females, 50 mg/kg
  Mean radioactivity in plasma 48 h after dosing: 4.2 μg 3‐NOP‐eq/mL and 4.22 μg 3‐NOP‐eq/mL
[16]; single 50 mg/kg bw, males
  Total mean recovery of administered radioactivity: 95.9%
  Urinary excretion, mean: 6.3%
[16]; single 50 mg/kg bw, males and females
  Administered radioactivity recovered in expired air: about 80%
[16]; [20]
  Mean concentration of TR in adrenals: 19.5 μg 3‐NOP‐eq/g
  Mean concentration of TR in bone marrow: 14.3 μg 3‐NOP‐eq/g
  Mean concentration of TR in kidneys: 10.9 μg 3‐NOP‐eq/g
  Mean concentration of TR in liver: 12.6 μg 3‐NOP‐eq/g
[16]; single 50 mg/kg bw, males, 50 mg/kg
  Mean radioactivity in plasma 48 h after dosing: 7.0 μg 3‐NOP‐eq/mL and 7.03 μg 3‐NOP‐eq/mL
[16]; single 500 mg/kg bw, females
  Administered radioactivity recovered in expired air: 61.7%
  Total mean recovery of administered radioactivity: 85.3%
  Urinary excretion, mean: 13.1%
[16]; single 500 mg/kg bw, females, 500 mg/kg
  Mean radioactivity in plasma 48 h after dosing: 34.5 μg 3‐NOP‐eq/mL and 34.47 μg 3‐NOP‐eq/mL
[16]; single 500 mg/kg bw, males
  Administered radioactivity recovered in expired air: 73.5%
  Total mean recovery of administered radioactivity: 93.2%
  Urinary excretion, mean: 11.3%
[16]; single 500 mg/kg bw, males, 500 mg/kg
  Mean radioactivity in plasma 48 h after dosing: 51.9 μg 3‐NOP‐eq/mL and 51.92 μg 3‐NOP‐eq/mL
[16]; trial iii, 500 mg/kg bw, 15 min, females
  Mean concentration of TR in plasma: 477 μg 3‐NOP‐eq/mL
[16]; trial iii, 500 mg/kg bw, 15 min, males
  Mean concentration of TR in plasma: 396 μg 3‐NOP‐eq/mL
[16]; trial iii, 500 mg/kg bw, 45 min, females
  Mean concentration of TR in plasma: 629 μg 3‐NOP‐eq/mL
[16]; trial iii, 500 mg/kg bw, 45 min, males
  Mean concentration of TR in plasma: 512 μg 3‐NOP‐eq/mL
[16]; [21]
  Mean concentration of TR in plasma: 583 μg 3‐NOP‐eq/mL
  TR in kidneys: 865 μg 3‐NOP‐eq/g
  TR in liver: 622 μg 3‐NOP‐eq/g
[16]; [22]
  Mean TR in kidneys: 636 μg 3‐NOP‐eq/g
  Mean TR in liver: 655 μg 3‐NOP‐eq/g
  Mean TR in lungs: 494 μg 3‐NOP‐eq/g
  Mean TR in pancreas: 471 μg 3‐NOP‐eq/g
  Mean concentration of TR in plasma: 467 μg 3‐NOP‐eq/mL
[16]; trial iii, 500 mg/kg bw, all animals
  Time of TR max in plasma: 45 min
[16]; trial iv, females
  Radioactivity in plasma 48 h after the last dose: 11.7 μg 3‐NOP‐eq/mL
  Radioactivity in carcass: 3.6%
  Total mean recovery of the administered radioactivity: 83.1%
[16]; trial iv, males
  Radioactivity in plasma 48 h after the last dose: 14.4 μg 3‐NOP‐eq/mL
  Radioactivity in carcass: 3.5%
  Total mean recovery of the administered radioactivity: 86.4%
[16]; [23]
  TR in adrenals: 57.0 μg 3‐NOP‐eq
  TR in bone marrow: 21.3 μg 3‐NOP‐eq/g
  TR in kidneys: 30.0 μg 3‐NOP‐eq
  TR in liver: 32.3 μg 3‐NOP‐eq
  TR in lungs: 20.7 μg 3‐NOP‐eq/g
  TR in ovaries: 35.7 μg 3‐NOP‐eq
  TR in pancreas: 21.6 μg 3‐NOP‐eq/g
  TR in renal fat: 34.1 μg 3‐NOP‐eq
  TR in spleen: 20.1 μg 3‐NOP‐eq/g
  TR in thymus: 24.7 μg 3‐NOP‐eq/g
[16]; [24]
  TR in adrenals: 51.2 μg 3‐NOP‐eq/g
  TR in bone marrow: 34.1 μg 3‐NOP‐eq/g
  TR in epididymis: 18.2 μg 3‐NOP‐eq/g
  TR in kidneys: 34.8 μg 3‐NOP‐eq/g
  TR in liver: 34.9 μg 3‐NOP‐eq/g
  TR in lungs: 18.7 μg 3‐NOP‐eq/g
  TR in pancreas: 20.0 μg 3‐NOP‐eq/g
  TR in prostate: 24.6 μg 3‐NOP‐eq/g
  TR in spleen: 22.9 μg 3‐NOP‐eq/g
  TR in thymus: 28.5 μg 3‐NOP‐eq/g
[16]; trial iv, 48 h after the last dose
  Mean cumulative excretion via the expired air: about 70 % of the total administered radioactivity
[17]; females
  NOAEL: 600 mg 3‐NOP/kg bw per day
[17]; males
  NOAEL: 100 mg 3‐NOP/kg bw per day
[18]
  log KOW: 0.399
[19]
  Skin irritation potential: skin irritant
